Screening results: PubChem BioAssay, several laboratories
This is a sample that favours compounds with a hit; in the whole collection about 1.1% have one here.
RBBP9 inhibitor = blocks human serine hydrolase RBBP9; inhibition, % at 7.94 µM; O75884; 220,000 compounds, 0.2% hits; recombinant RBBP9, FP-Rh probe fluorescence polarization;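 active means inhibition above the campaign mean of all tested compounds plus 3 SD, cut at about 14% in these data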
Target sequence (O75884 whole entry, looked up): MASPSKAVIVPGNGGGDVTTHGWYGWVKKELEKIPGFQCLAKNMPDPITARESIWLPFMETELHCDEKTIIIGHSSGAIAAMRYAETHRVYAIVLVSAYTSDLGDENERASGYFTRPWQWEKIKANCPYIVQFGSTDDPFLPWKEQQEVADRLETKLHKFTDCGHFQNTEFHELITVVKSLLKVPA
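system = RBBP9 protein | input = RBBP9 at 2.5 µM in dispensed solution, before mixing | measured by = fluorescence polarization (mP), excitation 525 nm, emission 598 nm | incubation = enzyme-compound preincubation 30 min, then probe labeling 45 min, 25 °C | buffer or medium = Tris-NaCl-Pluronic buffer, pH 8.0 | compound = single dose 7.94 µM | also added = FP-Rh probe, 375 nM dispensing solution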
NCF1 inh = inhibitors of human p47phox binding | P14598 | p47phox/p22phox peptide binding, fluorescence polarization, 2 h | inhibition, % at 24.7 µM | 220,000 compounds, 0.53% hits | AID 1274;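 active means inhibition above about 30%, limit read from the data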
Target sequence (P14598 whole entry, looked up): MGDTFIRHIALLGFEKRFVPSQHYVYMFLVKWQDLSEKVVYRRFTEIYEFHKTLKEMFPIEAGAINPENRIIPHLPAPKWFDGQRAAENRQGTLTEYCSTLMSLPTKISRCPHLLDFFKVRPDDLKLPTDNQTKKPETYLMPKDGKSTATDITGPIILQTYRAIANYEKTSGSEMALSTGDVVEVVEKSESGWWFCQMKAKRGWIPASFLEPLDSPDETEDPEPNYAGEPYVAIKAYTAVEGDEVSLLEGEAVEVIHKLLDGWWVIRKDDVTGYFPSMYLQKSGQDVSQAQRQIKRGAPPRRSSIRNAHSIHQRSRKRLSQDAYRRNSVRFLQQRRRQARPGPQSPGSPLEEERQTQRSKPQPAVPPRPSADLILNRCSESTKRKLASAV
m-calpain inh = blocks pig calpain II enzyme activity; purified calpain II, fluorogenic peptide substrate, 30 min; inhibition, % at 16 µM; 220,000 compounds, 0.37% hits; AID 1236;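 active means inhibition above about 50%, limit read from the data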
Furin inhibitor = inhibitors of human furin. purified furin, fluorogenic substrate cleavage. AID 463115. 220,000 compounds, 0.061% hits. inhibition, % at 20 µM or 30 µM. P09958; in the data active means inhibition above about 25%
Each line names hits and unclear results; the compound was inactive in the other large screens; ! = a repeat was not active.

COc1cccc(C2=CC(c3cccs3)n3nnnc3N2)c1 (stereo not drawn)	m-calpain inh 67.6
O=C(NCc1cccnc1)c1ccc2c(=O)n(CCCN3CCCC3=O)c(=S)[nH]c2c1	m-calpain inh 84.2
Cc1ccc(C(C#N)c2ccc3c(C(F)(F)F)cc(C(F)(F)F)nc3n2)cc1 (stereo not drawn)	m-calpain inh 55
O=[N+]([O-])c1ccc(C2=NN(c3ccccc3)C(c3ccco3)C2)cc1 (stereo not drawn)	none
CCN1CCN(c2cc(C)c3cc(NC(=S)NCc4cccs4)ccc3n2)CC1	m-calpain inh 51
O=C(COC(=O)c1ccc(O)cc1)NCCCc1ccccc1	none
CC(C)NC(=S)N/N=C/C1=CCC2CC1C2(C)C (stereo not drawn)	m-calpain inh 51
COc1ccc2cc(OC)c(C(=O)N3CCOCC3)cc2c1	NCF1 inh 36.8
COc1ccc(C2CC(c3ccccc3OC(=O)/C=C/c3ccccc3)=NN2C(C)=O)cc1 (stereo not drawn)	none
CC(C)(C)NC(=O)C1Cc2ccccc2CN1C(=O)Nc1ccccc1Cl (stereo not drawn)	none
Cc1ccc(S(=O)(=O)N2CCOCC2)cc1C(=O)Nc1nc2ccccc2[nH]1	none
COc1ccc(/C=N/NC(=O)COc2cccc3cccnc23)cc1OC	none
O=C(c1ccccc1)N1N=C(c2ccccc2)CC1c1ccccc1[N+](=O)[O-] (stereo not drawn)	none
CCC(=O)N1CCc2cc(S(=O)(=O)N3CCc4ccccc4C3)ccc21	m-calpain inh 54.4
O=C(Nc1nnc(SCc2ccc(F)cc2)s1)c1ccc2c(c1)C(=O)N(c1ccccc1Cl)C2=O	none
O=C(NC(=S)N(Cc1ccccc1)c1ccccn1)C1CC1	none
CC(=O)Nc1ccc(NC(=O)c2cccc(-c3cc4ccccc4oc3=O)c2)cc1	none
COc1ccc(OC)c(CNc2ccc([N+](=O)[O-])cc2C)c1	m-calpain inh 51
N=c1n(Cc2ccc(Cl)cc2)c2ccccc2n1CC(O)COc1ccccc1 (stereo not drawn)	none
CCn1cc(/C=N/NC(=O)COc2cccc3cccnc23)c2ccccc21	NCF1 inh 41
Cc1cc(C)c(S(=O)(=O)Nc2ccc3c(c2)CCC3)c(C)c1	m-calpain inh 51
O=C(Oc1ccc(Cl)c2cccnc12)C12CC3CC(CC(C3)C1)C2	m-calpain inh 56.3
CC1CCc2c(sc3nc(SCC(=O)NCc4ccco4)nc(N)c23)C1 (stereo not drawn)	none
COC(=O)CNC(=O)c1sc2ncn(CC(=O)Nc3ccc(C)c(Cl)c3)c(=O)c2c1C	m-calpain inh 52
COc1nc(C)ccc1-c1noc(-c2ccccn2)n1	Furin inhibitor 28.5
COc1ccccc1CN1CCNC(=O)C1CC(=O)NCc1cn(C)nc1C (stereo not drawn)	none
CNC(=S)N(CCc1c(C)[nH]c2ccc(C)cc12)Cc1ccco1	none
COc1ccc(S(=O)(=O)N2CCC(NC(=O)OCc3c(Cl)cccc3Cl)CC2)cc1	m-calpain inh 65
O=C(CCCN1C(=O)c2ccccc2C1=O)N1CCC(c2ccccc2)C1 (stereo not drawn)	m-calpain inh 50.6
O=C(CSc1nnc(NC(=O)c2ccccc2Cl)s1)Nc1ccc2c(c1)oc1ccccc12	none
Cc1ccc(-c2[nH]ncc2/C=N/n2c(COc3ccccc3C)nc3ccccc3c2=O)cc1	m-calpain inh 61
O=C(Cc1ccccc1)N(c1ccc(F)cc1)C1C=CS(=O)(=O)C1 (stereo not drawn)	none
Cc1cc(NC(=O)c2ccc(Cl)cc2)no1	NCF1 inh 48
CC1(C)Cc2c(C#N)c(N)sc(=S)c2CS1	NCF1 inh 52
O=C(CN(C(=O)c1ccccc1Cl)N1C(=O)CCCC1=O)c1ccc(Cl)cc1	none
C=CCNc1ccc(N2C(=O)C3CCC(C)CC3C2=O)cc1[N+](=O)[O-] (stereo not drawn)	m-calpain inh 67
Cc1nn(Cc2ccccc2)c(C)c1NC(=O)CSc1nc2c(c(C(F)(F)F)n1)CCc1ccccc1-2	NCF1 inh 42
C[C@H](NC(=O)c1nc[nH]c1C(=O)N[C@@H](CCCCNC(=O)OC(C)(C)C)C(=O)OC(C)(C)C)c1ccccc1	none (no result: RBBP9 inhibitor)
Cc1noc(C)c1C(=O)N1CCC(C(=O)c2ccc(F)cc2F)CC1	none
C#Cc1ccc([C@@H]2C=C(C(=O)OCC=C)O[C@H](OCCCCO)C2)cc1	none (no result: NCF1 inh)
COc1ccc(NC(=O)CCn2nc(C)cc2C)cc1	NCF1 inh 55.9
Fc1cccc(Cn2cc(C(=S)N3CCCCC3)c3ccccc32)c1	m-calpain inh 66
Nc1ccccc1-c1nnc(-c2ccc(-c3ccccc3)cc2)o1	NCF1 inh 57.7
Nc1c(Cl)cc2c(c1Oc1ccccc1)C(=O)c1ccccc1C2=O	m-calpain inh 52.8
CN(C)c1ccc2nc3ccc(=[N+](C)C)cc-3sc2c1	NCF1 inh active
O=[N+]([O-])c1ccc(NCc2ccccc2)nc1	m-calpain inh 52.0
O=C(CC1C(=O)NCCN1Cc1c(F)cccc1Cl)NCc1ccccc1 (stereo not drawn)	none
CCCCc1ccc(/C=C2\C(=O)c3ccccc3C(O)=C2C(=O)OCC)cc1	NCF1 inh 58
O=C(COC(=O)C1(c2ccc(F)cc2)CCCC1)NCc1ccco1	none
CCNC(=S)N(CCc1c(C)[nH]c2ccc(Cl)cc12)Cc1ccco1	m-calpain inh 59
CC1CCCN(CCCOc2ccccc2-c2ccccc2)C1 (stereo not drawn)	NCF1 inh 31.0
COc1ccc(-c2nnn(CC(=O)NCc3ccc4c(c3)OCO4)n2)cc1OC	NCF1 inh 34
COc1ccc(-n2c(-c3ccc(Br)cc3)c[n+]3c2SC(C)C3)cc1 (stereo not drawn)	none
O=c1[nH][nH]c(=S)n1-c1ccccc1C(F)(F)F	NCF1 inh 60
COC(=O)c1c(C)c2c(C)cc3ccccn3c-2c1C(=O)OC	none
O=C(CCc1c[nH]c2ccccc12)NCC(=O)Nc1ccc(F)c(F)c1F	none
CCCSc1nc2c(c(=O)[nH]c(=O)n2C)n1Cc1ccc(C)cc1	NCF1 inh 33.3
COc1ccc2nc(NC(=O)c3cccc(-c4cc5ccccc5oc4=O)c3)sc2c1	NCF1 inh 39
Cc1ccc(CCC(=O)Nc2ccccc2F)s1	none
COC(=O)c1ccccc1NC(=O)COc1ccc(S(=O)(=O)NC(C)C)cc1	none
O=c1[nH]c(/C=C/c2cccc3ccccc23)nc2ccccc12	NCF1 inh 53.8
N#C/C(=C\c1ccc(C(=O)O)cc1)c1nc2sc3c(c2c(=O)[nH]1)CCCC3	NCF1 inh 103.8
Cc1ccc(Sc2cnn(-c3ccccc3)c(=O)c2Cl)cc1	none
C#CCOCCOCCOCCNc1nc(N2CCN(C(=O)C(Cc3cc4ccccc4[nH]3)n3cc(C(N)Cc4ccc(O)cc4)nn3)CC2)nc(N2CCN(C(=O)C(Cc3cc4ccccc4[nH]3)n3cc(C(N)Cc4ccc(O)cc4)nn3)CC2)n1 (stereo not drawn)	NCF1 inh 64.7
O=C(Cn1nc2ccccc2n1)N/N=C/c1ccc(F)cc1	none
COc1ccc(OCC(=O)N2N=C(C(F)F)CC2(O)C(F)F)cc1 (stereo not drawn)	none
